Measured values taken from ChEMBL document CHEMBL1134666, “Design, synthesis, and biological evaluation of novel nucleoside and nucleotide analogues as agents against DNA viruses and/or retroviruses” (J Med Chem, 2001).

Assays:
[1] = substrate: Nc1ncnc2c1ncn2[C@@H]1O[C@H](COP(=O)(O)O)[C@@H](OP(=O)(O)COCCn2cnc3ncnc(N)c32)[C@H]1O; experiment: (§1) Michaelis rate constant is determined by the Lineweaver and Burk method against PRPP synthetase
Procedure, shortened: (§2)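 PRPP synthetase reaction in 10.0 mM potassium phosphate buffer (pH 8.0) with 5.0 mM MgCl₂, 2.5 mM PRPP, 0.04 unit enzyme and AMP or test nucleotide. Reactions ran linearly and were stopped with MeOH after 4 h. Diphosphate or ATP formation was analysed by anion-exchange HPLC. Inhibition was measured at different AMP concentrations plus inhibitor, with 0.002 unit enzyme, 37 °C, 15 min, ATP formation followed by HPLC.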

[2] = substrate: Nc1ncnc2ncn(CCOCP(=O)(O)O)c12; experiment: as §1; procedure, shortened: as §2
[3] = substrate: Nc1nc(O)c2c(ncn2COCCO)n1; settings: herpes simplex virus
[4] = substrate: Nc1ncnc2c1ncn2COCCO; settings: herpes simplex virus
[5] = substrate: Nc1ncnc2c1ncn2[C@@H]1O[C@H](CO)[C@@H](O)[C@@H]1O; settings: herpes simplex virus
[6] = substrate: Nc1ncnc2ncn(COCCO)c12; settings: herpes simplex virus
[7] = substrate: Nc1nc(O)c2c(ncn2COCCO)n1; settings: Chlorocebus sabaeus; Vero
[8] = substrate: Nc1nc2c(ncn2COCCO)c(=O)[nH]1; settings: Chlorocebus sabaeus; Vero
[9] = substrate: COC1=C(OC)/C(=C/COP(=O)(O)COCCn2cnc3c(N)ncnc32)OC1=O; experiment: (§3) Michaelis rate constant is determined by the Lineweaver and Burk method against adenosine deaminase
Procedure, shortened: (§4)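 Reaction velocity measured as µmol/min per mg enzyme across substrate concentrations.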

[10] = substrate: COC1=C(OC)/C(=C/COP(=O)(O)OC[C@H]2O[C@@H](n3cnc4c(N)ncnc43)[C@H](O)[C@@H]2OP(=O)(O)COCCn2cnc3ncnc(N)c32)OC1=O; experiment: as §3; procedure, shortened: as §4
[11] = substrate: Nc1ncnc2c1ncn2[C@@H]1O[C@H](COP(=O)(O)O)[C@@H](OP(=O)(O)COCCn2cnc3ncnc(N)c32)[C@H]1O; experiment: as §3; procedure, shortened: as §4
[12] = substrate: Nc1ncnc2ncn(CCOCP(=O)(O)O)c12; experiment: as §3; procedure, shortened: as §4
[13] = substrate: Nc1ncnc2ncn(COCCO)c12; experiment: as §3; procedure, shortened: as §4

B1: Phosphoribosyl pyrophosphate synthase-associated protein 2 (Homo sapiens), O60256 (protein)
chain: MFCVTPPELETKMNITKGGLVLFSANSNSSCMELSKKIAERLGVEMGKVQVYQEPNRETRVQIQESVRGKDVFIIQTVSKDVNTTIMELLIMVYACKTSCAKSIIGVIPYFPYSKQCKMRKRGSIVSKLLASMMCKAGLTHLITMDLHQKEIQGFFNIPVDNLRASPFLLQYIQEEIPDYRNAVIVAKSPASAKRAQSFAERLRLGIAVIHGEAQDAESDLVDGRHSPPMVRSVAAIHPSLEIPMLIPKEKPPITVVGDVGGRIAIIVDDIIDDVDSFLAAAETLKERGAYKIFVMATHGLLSSDAPRRIEESAIDEVVVTNTIPHEVQKLQCPKIKTVDISMILSEAIRRIHNGESMSYLFRNIGLDD
For B1, the Km [1] was 570 µM and the Km [2] was 4800 µM.

B2: Thymidine kinase, cytosolic (Homo sapiens), P04183 (protein)
chain: MSCINLPTVLPGSPSKTRGQIQVILGPMFSGKSTELMRRVRRFQIAQYKCLVIKYAKDTRYSSSFCTHDRNTMEALPACLLRDVAQEALGVAVIGIDEGQFFPDIVEFCEAMANAGKTVIVAALDGTFQRKPFGAILNLVPLAESVVKLTAVCMECFREAAYTKRLGTEKEVEVIGGADKYHSVCRLCYFKKASGQPAGPDNKENCPVPGKPGEAVAARKLFAPQQILQCSPAN
Work on B2 yielded a Km [3] of 12.8 µM, a Km [4] of 2 µM and a Km [5] of 1.5 µM. The Km [6] was 30 µM, the Km [7] was 18.3 µM and the Km [8] was 2.2 µM.

B3: Adenosine deaminase (Bos taurus), P56658 (protein)
chain: MAQTPAFNKPKVELHVHLDGAIKPETILYYGRKRGIALPADTPEELQNIIGMDKPLSLPEFLAKFDYYMPAIAGCREAVKRIAYEFVEMKAKDGVVYVEVRYSPHLLANSKVEPIPWNQAEGDLTPDEVVSLVNQGLQEGERDFGVKVRSILCCMRHQPSWSSEVVELCKKYREQTVVAIDLAGDETIEGSSLFPGHVKAYAEAVKSGVHRTVHAGEVGSANVVKEAVDTLKTERLGHGYHTLEDATLYNRLRQENMHFEVCPWSSYLTGAWKPDTEHPVVRFKNDQVNYSLNTDDPLIFKSTLDTDYQMTKNEMGFTEEEFKRLNINAAKSSFLPEDEKKELLDLLYKAYGMPSPASAEQCL
With B3 the Km [9] was over 800 µM, the Km [10] was 640 µM and the Km [11] was 160 µM. The Km [12] was over 800 µM and the Km [13] was 200 µM.
